This note sets out measurements from ChEMBL document CHEMBL1138069, “Synthesis and SAR of 1,3-disubstituted cyclohexylmethyl urea and amide derivatives as non-peptidic motilin receptor antagonists” (Bioorg Med Chem Lett, 2006).

Assay [1] deals with T1, Motilin receptor (Oryctolagus cuniculus, UniProt A5A4K8). As to the kind of experiment: Inhibition of [125]I-motilin binding to rabbit motilin receptor. Put shortly: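 Rabbit colon membranes, homogenized in Tris–HCl pH 7.5 and centrifuged, with the pellet stored frozen. Bound tracer was separated by centrifugation. Nonspecific binding was taken with unlabeled porcine motilin. IC50 values are means of at least two separate determinations.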
T1 sequence (A5A4K8 whole entry): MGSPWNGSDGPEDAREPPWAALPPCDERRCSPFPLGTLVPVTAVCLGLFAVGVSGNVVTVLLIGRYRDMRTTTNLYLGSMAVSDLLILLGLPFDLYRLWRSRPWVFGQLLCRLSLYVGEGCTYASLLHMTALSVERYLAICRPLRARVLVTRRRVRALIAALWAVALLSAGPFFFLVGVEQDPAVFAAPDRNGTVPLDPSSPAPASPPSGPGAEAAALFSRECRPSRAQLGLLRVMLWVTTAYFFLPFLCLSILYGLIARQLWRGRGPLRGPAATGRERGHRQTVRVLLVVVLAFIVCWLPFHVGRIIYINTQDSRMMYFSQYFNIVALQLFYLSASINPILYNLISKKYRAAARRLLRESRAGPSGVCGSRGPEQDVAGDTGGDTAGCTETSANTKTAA

The target in assay [2] is Motilin receptor (Oryctolagus cuniculus) (UniProt A5A4K8). As to the kind of experiment: Inhibition of [125]I-motilin binding to rabbit motilin receptor at 1 uM.
Chain of Motilin receptor (Oryctolagus cuniculus) (A5A4K8 as listed by the source): as the sequence (A5A4K8 whole entry) above
The target is the same in assay [3]. Description: Agonist activity at rabbit duodenum motilin receptor by tissue contractility assay at 10 uM. Format: functional.
In assay [4] the target is T2, Motilin receptor (Homo sapiens, UniProt O43193). As to the kind of experiment: Agonist activity at human motilin receptor transfected in HEK293 cells assessed as inhibition of motilin-induced intracellular calcium mobilization at 30 uM. The class given is functional, cell-based. Background: Calcium flux is commonly read through the fluorescence of an indicator in the cells.
T2 sequence (O43193 whole entry): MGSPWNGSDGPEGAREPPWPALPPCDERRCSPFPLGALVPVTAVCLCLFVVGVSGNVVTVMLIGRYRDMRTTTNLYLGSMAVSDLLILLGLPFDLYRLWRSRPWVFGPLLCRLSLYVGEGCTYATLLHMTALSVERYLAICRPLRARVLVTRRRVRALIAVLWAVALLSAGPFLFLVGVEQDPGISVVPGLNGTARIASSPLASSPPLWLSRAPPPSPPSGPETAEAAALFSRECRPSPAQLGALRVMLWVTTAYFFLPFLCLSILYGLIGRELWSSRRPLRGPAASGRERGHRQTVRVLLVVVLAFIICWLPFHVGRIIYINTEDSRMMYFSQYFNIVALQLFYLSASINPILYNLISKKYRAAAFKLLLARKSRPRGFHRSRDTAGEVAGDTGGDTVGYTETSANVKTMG

The target of assay [5] is T2, Motilin receptor. As to the kind of experiment: Activity at human motilin receptor transfected in HEK293 cells assessed as inhibition of motilin-induced intracellular calcium mobilization. Format: functional, cell-based.
Assay [6] deals with T1, Motilin receptor. Description: Activity at rabbit duodenum motilin receptor by tissue contractility assay. Format: functional.
Assay [7] deals with T1, Motilin receptor. As to the kind of experiment: Inhibition of [125]I-motilin binding to rabbit motilin receptor.

The source made the active and inactive calls. The calls are words filed in the database; no cut-off is given here.

By IC50 is commonly meant the concentration that inhibits the measured activity by half. Molecule `O=C(Nc1ccccc1)N(CC1CCCC(N(Cc2ccccc2)C(=O)C(Cl)(Cl)Cl)C1)c1cccc(OCCN2CCOCC2)c1` (racemic) yielded a half-maximal inhibitory concentration (IC50) in assay [1] of 957 nM.

One may read the inhibition as the drop in the measured response relative to a control, in per cent. The low end stands for a response near the control, the high end for a response far below the control. In assay [2], `CC(C)(C)C(=O)N(Cc1ccccc1)C1CCCC(CN(C(=O)Nc2ccccc2)c2cccc(OCCN3CCOCC3)c2)C1` (racemic) displayed an inhibition of 50%. Consider `CC(C)(C)C(=O)N(Cc1ccccc1)[C@@H]1CCC[C@H](CN(C(=O)c2ccc(F)cc2)c2cccc(OCCN3CCCC3)c2)C1`, for which the result in assay [3] and in assay [4] was inactive. Moreover, the 50% inhibitory concentration (IC50) in assay [5] worked out at 338 nM. On to `O=C(Nc1ccccc1)N(c1cccc(OCCN2CCOCC2)c1)C1CCC(CN(Cc2cccc(Cl)c2)C(=O)C(Cl)(Cl)Cl)C1` (stereo unspecified), for which the inhibition in assay [2] came to 4%. On to `O=C(Nc1ccccc1)N(CC1CCCC(N(Cc2cccc(C(F)(F)F)c2)C(=O)C(Cl)(Cl)Cl)C1)c1cccc(OCCN2CCOCC2)c1` (racemic), for which the inhibition in assay [2] stood at 58%. With `O=C(Nc1ccccc1)N(CC1CCCC(N(Cc2ccccc2)C(=O)c2ccco2)C1)c1cccc(OCCN2CCOCC2)c1` (racemic), the IC50 in assay [1] amounted to 656 nM. Turning to `O=C(c1ccc(F)cc1)N(CC1CCCC(N(Cc2ccccc2)C(=O)C(Cl)(Cl)Cl)C1)c1cccc(OCCN2CCCC2)c1` (racemic), the figures for the IC50 in assay [1] and in assay [6] were 58 nM and 27 nM, respectively. Also, the outcome in assay [3] and in assay [4] was inactive. In the case of `O=C(c1ccc(F)cc1)N(CC1CCCC(N(Cc2cccc(Cl)c2)C(=O)C(Cl)(Cl)Cl)C1)c1cccc(OCCN2CCCC2)c1` (racemic), the values for the IC50 in assay [1] and in assay [5] were 58 nM and 267 nM, respectively. In addition, the result in assay [3] and in assay [4] was inactive. As for `COc1cccc(C(=O)NC2CCCC(CN(C(=O)Nc3ccccc3)c3cccc(OCCN4CCOCC4)c3)C2)c1` (racemic), the inhibition in assay [2] was found to be 26%. On to `O=C(c1ccc(F)cc1)N(CC1CCCC(N(Cc2cccc([N+](=O)[O-])c2)C(=O)C(Cl)(Cl)Cl)C1)c1cccc(OCCN2CCCC2)c1` (stereo unspecified), for which the half-inhibitory concentration (IC50) in assay [1] was 14 nM; in assay [5], 52 nM. The result in assay [3] and in assay [4] was inactive.

As to `CC(C)(C)C(=O)N(Cc1ccccc1)[C@H]1CCC[C@@H](CN(C(=O)c2ccc(F)cc2)c2cccc(OCCN3CCCC3)c2)C1`, the result in assay [3] and in assay [4] was inactive. In addition, in assay [5], the half-maximal inhibitory concentration (IC50) is 2480 nM. Molecule `CC(C)(C)C(=O)N(Cc1ccccc1)C1CCCC(CN(C(=O)Nc2ccccc2)c2cccc(OCCN3CCCC3)c2)C1` (racemic) showed an IC50 in assay [7] of 21 nM. Turning to `CC(C)(C)C(=O)N(Cc1ccccc1)C1CCCC(CN(C(=O)c2ccc(F)cc2)c2cccc(OCCN3CCOCC3)c2)C1` (racemic), the half-inhibitory concentration (IC50) in assay [1] was found to be 772 nM. Also, the result in assay [3] and in assay [4] was inactive. For the molecule `CC(C)(C)C(=O)N(Cc1ccccc1)C1CCCC(CN(C(=O)c2ccc(F)cc2)c2cccc(OCCN3CCCC3)c2)C1` (racemic), the result in assay [3] and in assay [4] was inactive. In addition, the half-inhibitory concentration (IC50) in assay [5] is 990 nM. As for `O=C(c1ccc(F)cc1)N(CC1CCCC(N(Cc2cccc(Cl)c2)C(=O)C(Cl)(Cl)Cl)C1)c1cccc(OCCN2CCCCC2)c1` (racemic), the values for the IC50 in assay [1], in assay [6] and in assay [5] were 63 nM, 21 nM and 228 nM, respectively. For the same molecule, the result in assay [3] and in assay [4] was inactive. Consider `O=C(Nc1ccccc1)N(CC1CCCC(N(Cc2cccc([N+](=O)[O-])c2)C(=O)C(Cl)(Cl)Cl)C1)c1cccc(OCCN2CCOCC2)c1` (racemic), for which the half-maximal inhibitory concentration (IC50) in assay [1] stood at 35 nM. For `O=C(Nc1ccccc1)N(CC1CCCC(N(Cc2ccccc2)C(=O)c2ccc(-c3ccccc3)cc2)C1)c1cccc(OCCN2CCOCC2)c1` (racemic), the inhibition in assay [2] came out at 3%. Molecule `O=C(Nc1ccccc1)N(CC1=C[C@@](Cc2cccc(Cl)c2)(NC(=O)C(Cl)(Cl)Cl)CC1)c1cccc(OCCN2CCOCC2)c1` came in with an IC50 in assay [1] of 10 nM. `O=C(Nc1ccccc1)N(CC1CCCC(NCc2cccc(Cl)c2)C1)c1cccc(OCCN2CCOCC2)c1` (racemic) had an inhibition in assay [2] of 28%.

In assay [1], `O=C(Nc1ccccc1)N(CC1CCCC(N(Cc2ccccc2)C(=O)c2cccc([N+](=O)[O-])c2)C1)c1cccc(OCCN2CCOCC2)c1` (racemic) came in with an IC50 of 1160 nM. `COc1cccc(C(=O)N(Cc2cccc(Cl)c2)C2CCC(CN(C(=O)Nc3ccccc3)c3cccc(OCCN4CCOCC4)c3)CC2)c1` (racemic) came in with an inhibition in assay [2] of 6%. Molecule `O=C(Nc1ccccc1)N(CC1=C[C@@](Cc2ccccc2)(NC(=O)C(Cl)(Cl)Cl)CC1)c1cccc(OCCN2CCOCC2)c1` registered an IC50 in assay [1] of 20 nM. The same measure, in the same setting: with `O=C(Nc1ccccc1)N(CC1CCCC(N(Cc2ccccc2)C(=O)CCc2ccccc2)C1)c1cccc(OCCN2CCOCC2)c1` (stereo unspecified) the figure was 730 nM. `O=C(Nc1ccccc1)N(CC1CCCC(N(Cc2cccc(Cl)c2)C(=O)C(Cl)(Cl)Cl)C1)c1cccc(OCCN2CCOCC2)c1` (racemic) had an inhibition in assay [2] of 23%. For `COc1cccc(C(=O)N(Cc2cccc(Cl)c2)C2CCCC(CN(C(=O)Nc3ccccc3)c3cccc(OCCN4CCOCC4)c3)C2)c1` (racemic), the half-maximal inhibitory concentration (IC50) in assay [1] stood at 650 nM.
